From PubChem BioAssay
TbMetRS inhib: Trypanosoma brucei MetRS inhibition | actives 0.4% (n = 360,000) | AID 624268 | purified T. brucei MetRS, ATP depletion, Kinase-Glo luminescence | inhibition, % at 11.9 µM;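 active means inhibition above a per-plate cutoff of the control wells' mean inhibition plus 3 SD, cut at about 5.5% in these data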
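Material: parasite MetRS enzyme / Replication: singlicate, one well per compound / Signal: luminescence of leftover ATP / Schedule: 2 h aminoacylation at 25 °C after 15 min preincubation / Medium: HEPES-MgCl2-KCl buffer plus DTT, spermine, BSA, pyrophosphatase / Doses: 11.9 µM single point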
ADAM10 inh: inhibitors of human ADAM10. O14672. recombinant ADAM10, EDANS/DABCYL FRET peptide cleavage, 3 h. inhibition, % at 7 µM. actives 0.62% (n = 370,000). AID 720582;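 active means inhibition above a per-campaign cutoff equal to the mean of compounds falling between control-based bounds plus 3 SD, cut at about 20% in these data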
PLCb3 inh: inhibitors of human phospholipase C beta3. AID 720704. Purified PLC-beta3, fluorogenic substrate, fluorescence. actives 0.18% (n = 370,000). Q01970. inhibition, % at 12.2 µM; in the data active means inhibition above about 11%
PLCg1 inh: blocks human PLC-gamma1 enzyme activity | P19174 | purified PLC-gamma1, fluorogenic substrate, fluorescence | inhibition, % at 12.2 µM | actives 0.84% (n = 370,000); in the data active means inhibition above about 9.5%
Target sequence (P19174 whole entry, looked up): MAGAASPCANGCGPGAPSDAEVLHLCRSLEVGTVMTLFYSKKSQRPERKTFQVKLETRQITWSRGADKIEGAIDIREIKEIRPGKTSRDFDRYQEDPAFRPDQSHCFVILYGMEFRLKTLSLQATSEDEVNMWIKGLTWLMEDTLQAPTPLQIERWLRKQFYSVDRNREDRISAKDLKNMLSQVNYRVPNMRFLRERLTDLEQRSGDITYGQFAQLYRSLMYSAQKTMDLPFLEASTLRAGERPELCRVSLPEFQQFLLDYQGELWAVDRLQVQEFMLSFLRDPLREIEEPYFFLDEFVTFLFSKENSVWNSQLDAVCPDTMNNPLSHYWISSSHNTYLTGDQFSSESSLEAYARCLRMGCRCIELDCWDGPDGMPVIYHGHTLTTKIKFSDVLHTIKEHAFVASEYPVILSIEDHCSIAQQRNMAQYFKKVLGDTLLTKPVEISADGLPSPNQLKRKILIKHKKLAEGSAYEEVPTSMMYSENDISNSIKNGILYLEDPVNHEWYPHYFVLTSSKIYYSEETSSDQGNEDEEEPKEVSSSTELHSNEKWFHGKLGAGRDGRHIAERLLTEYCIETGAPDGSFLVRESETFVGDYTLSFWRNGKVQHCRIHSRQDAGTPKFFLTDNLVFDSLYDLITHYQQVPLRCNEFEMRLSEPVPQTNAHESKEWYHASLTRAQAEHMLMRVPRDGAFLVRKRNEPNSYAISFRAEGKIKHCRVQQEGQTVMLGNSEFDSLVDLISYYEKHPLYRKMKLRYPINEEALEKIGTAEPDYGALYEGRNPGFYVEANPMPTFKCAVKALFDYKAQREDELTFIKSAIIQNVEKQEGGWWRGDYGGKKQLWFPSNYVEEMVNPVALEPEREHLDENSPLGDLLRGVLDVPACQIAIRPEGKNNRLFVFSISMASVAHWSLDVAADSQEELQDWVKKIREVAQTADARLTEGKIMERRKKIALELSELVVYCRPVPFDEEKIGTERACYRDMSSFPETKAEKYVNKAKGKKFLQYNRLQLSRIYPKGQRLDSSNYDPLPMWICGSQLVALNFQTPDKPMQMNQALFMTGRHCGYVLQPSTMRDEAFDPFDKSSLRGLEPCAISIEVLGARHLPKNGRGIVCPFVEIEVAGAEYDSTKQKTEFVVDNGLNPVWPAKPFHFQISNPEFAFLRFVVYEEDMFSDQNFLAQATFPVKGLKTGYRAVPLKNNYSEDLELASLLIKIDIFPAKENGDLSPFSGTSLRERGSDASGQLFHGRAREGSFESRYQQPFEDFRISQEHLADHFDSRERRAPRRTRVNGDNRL
ADAM17 inh: ADAM17 inhibition, QFRET primary screen; P78536; recombinant ADAM17, EDANS/DABCYL FRET peptide cleavage; inhibition, % at 6.95 µM; actives 0.83% (n = 370,000); AID 720648;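 active means inhibition above the mean of compounds lying between control limits plus 3 SD, set per campaign, cut at about 8.5% in these data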
ADAM10 counter: counter-screen for ADAM17 exosite inhibitors: inhibitors of human ADAM10; actives 47% (n = 2,900); inhibition, % at 6.95 µM; recombinant ADAM10, EDANS/DABCYL FRET peptide cleavage, 3 h; AID 743256; shares compounds with ADAM17 inh;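 active means mean inhibition over the triplicate runs exceeds the activity threshold set in the earlier primary screen, cut at about 20% in these data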
ADAM17 confirm: human ADAM17 inhibition, confirmation. recombinant ADAM17, EDANS/DABCYL QFRET peptide cleavage. actives 65% (n = 2,900). inhibition, % at 6.95 µM. shares compounds with ADAM17 inh;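 active means mean inhibition across replicates above the hit cutoff set in the primary screen, cut at about 8.5% in these data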
Of the large screens only hits and unclear results are named; the others gave an inactive call (follow-up assays come after a bar, where shown). Only some compounds are listed: those with a hit (about 2.3% of all), similar ones and a draw of the others.

COc1ccc(NC(=O)N(C)C[C@H]2Oc3c(NC(=O)c4nc5ccccc5s4)cccc3C(=O)N([C@@H](C)CO)C[C@H]2C)cc1	ADAM17 inh 12 | ADAM10 counter 25 | ADAM17 confirm 13
Cc1ccc2occ(/C=N/NC(=O)c3ccccc3O)c(=O)c2c1	none
Oc1ccc(C[C@H]2CNC(=S)N2CC2CCCN2C[C@H](Cc2ccc(O)cc2)N2C[C@H](Cc3ccccc3)N(CC3CCCCCC3)C2=S)cc1 (stereo partly specified)	ADAM17 inh 10.0 | ADAM10 counter 43.0 | ADAM17 confirm 23.3
Cc1cc(C(=O)Nn2c(-c3ccc(Br)cc3)nc3ccccc3c2=O)ccc1[N+](=O)[O-]	ADAM17 inh 8.9 | ADAM10 counter 24.3 | ADAM17 confirm 11.9
COc1cccc(CN2CC(C(=O)NCCCn3cccn3)CCC2=O)c1 (stereo unspecified)	none
CC(C)NC(=O)N(C)C[C@H]1Oc2ccc(NC(=O)Cc3ccccc3)cc2C(=O)N([C@H](C)CO)C[C@@H]1C	ADAM17 inh 9.1 | ADAM10 counter inactive | ADAM17 confirm inactive
COc1ccc(F)cc1S(=O)(=O)Nc1ccc(C)cc1	ADAM17 inh 10.7 | ADAM10 counter inactive | ADAM17 confirm inactive
Cc1ccc2nc(SCC(=O)Nc3cccc(S(N)(=O)=O)c3)[nH]c2c1	none
CC(C)c1ccc(N2C(=NC(=O)C3CCCO3)SC3CS(=O)(=O)CC32)cc1 (stereo unspecified)	none
COc1ccccc1NC(=O)N(C)C[C@@H]1OCc2cnnn2CCCC(=O)N([C@@H](C)CO)C[C@H]1C	ADAM17 inh 8.8 | ADAM10 counter inactive | ADAM17 confirm inactive
Cc1noc(C)c1C(=O)OCC(=O)Nc1ccccc1Oc1ccccc1	ADAM17 inh 8.7 | ADAM10 counter inactive | ADAM17 confirm 11
COc1ccc(-n2c(=S)[nH]c3c(oc4ccccc43)c2=O)cc1	ADAM17 inh 9.2 | ADAM10 counter inactive | ADAM17 confirm inactive
COC(=O)C(CCCCN1C(=O)C2C3C=CC(C3)C2C1=O)N1C(=O)C2C3C=CC(C3)C2C1=O (stereo unspecified)	none
O=C1N[C@@H](c2ccccc2)COC(=O)[C@@H](Cc2ccc(F)cc2)CC/C=C/C[C@@H]1CC(=O)N(CCO)Cc1ccccc1	ADAM10 inh 27, ADAM17 inh 10 | ADAM10 counter 31 | ADAM17 confirm 15
CCOc1cc(C(=O)N2CCC(CC3CC(c4ccccc4)=NO3)(C(=O)NCc3ccc(OC)cc3)CC2)cc(OCC)c1OCC (stereo unspecified)	none
CC(C)[C@H](NC(=O)CCCn1nnc2ccccc2c1=O)C(=O)O	none
CC(C)CC(=O)c1c(O)cc(O)c2c1OC1=C(C(=O)C(C)(C)C(=O)C1(C)C)C2CC(C)C (stereo unspecified)	ADAM17 inh 9.2 (no result: TbMetRS inhib) | ADAM10 counter inactive | ADAM17 confirm inactive
Cc1cc(NC(=O)CSc2cc(Cl)ccc2Cl)n(-c2ccccc2)n1	ADAM17 inh 9.2 | ADAM10 counter inactive | ADAM17 confirm inactive
C=C(C)Cn1c(CN(C)Cc2ccccc2)nc2c1c(=O)n(C)c(=O)n2C	none
O=C(c1ccco1)N1CCN(c2nc(C3CC3)nc3c2nnn3Cc2ccccc2Cl)CC1	ADAM17 inh 11 | ADAM10 counter inactive | ADAM17 confirm inactive
CCN(CC)C(=O)c1cc2c(=O)n3ccccc3nc2s1	none
O=C(N/N=C/c1ccc(N2CCOCC2)c([N+](=O)[O-])c1)c1ccc(F)cc1	none
C[C@H](CO)N1C[C@H](C)[C@@H](CN(C)C(=O)Nc2ccc(C(F)(F)F)cc2)Oc2c(NS(=O)(=O)c3ccc(F)cc3)cccc2C1=O	none
CCN(CC)c1ccc(NC(=O)/C=C/c2cc(Br)ccc2OC)cc1	ADAM17 inh 10 | ADAM10 counter 27 | ADAM17 confirm 20
CCOc1ccc(NS(=O)(=O)c2cc(Cl)ccc2OC)cc1	ADAM17 inh 12.4 | ADAM10 counter inactive | ADAM17 confirm inactive
COc1ccccc1N(C)S(=O)(=O)c1ccc(Cl)c(C(=O)Nc2ccccc2N2CCOCC2)c1	none
O=C(CCNC(=O)c1ccco1)NCCc1ccc(Cl)cc1	none
CN1CC(c2ccccc2Cl)C2(COc3ccccc3C2=O)C12C(=O)Nc1ccccc12 (stereo unspecified)	ADAM17 inh 8.9 | ADAM10 counter 44 | ADAM17 confirm 25
Cc1nc(Cc2nnc(SCC(=O)N3c4ccccc4NC(=O)C3(C)C)o2)cs1	none
Cc1cc(C)c2cc(C#N)c(NCCNC(=O)c3ccncc3)nc2c1	none
O=C(CCc1ccccc1)Nc1cc(C(=O)O)cc(C(=O)O)c1	none
N#C/C(=C\c1cccnc1)C(=O)Nc1ccc(O)cc1F	none
S=c1[nH]nc(-c2n[nH]c3c2CCC3)n1N=Cc1ccc(Br)s1	none (no result: TbMetRS inhib)
COc1ccccc1C1CC(=O)NC(SCC(=O)Nc2ccccc2)=C1C#N (stereo unspecified)	none
CCc1cc(=O)oc2c3c(cc(OCC(=O)NCCCOC)c12)OC(C)(C)CC3	none
COc1ccc(Br)cc1/C=C/C(=O)Nc1c(C)cccc1C	ADAM17 inh 9.8 | ADAM10 counter inactive | ADAM17 confirm inactive
CC(=O)Nc1ccc(S(=O)(=O)Nc2ccccc2C(=O)N2CCCCC2)cc1	none
Nc1nc(N)c(N=O)c(Nc2ccc(Cl)c(Cl)c2)n1	none
COc1ccc(/C=N/NC(=O)c2ccc(N3CCCC3=O)cc2)cc1	none
N=c1c2c(ncn1Cc1ccco1)Oc1c(ccc3ccccc13)C2c1ccccc1 (stereo unspecified)	ADAM17 inh 9.3 | ADAM10 counter inactive | ADAM17 confirm inactive
C=CCN1C(=O)[C@@H](CC(=O)NCc2cccc3ccccc23)[C@]2(C(=O)OCC)CCCCC/C=C/12	ADAM17 inh 11.0 (no result: TbMetRS inhib) | ADAM10 counter inactive | ADAM17 confirm inactive
Cc1ccc(C)c(OCCC(=O)Nc2cccc(S(=O)(=O)N3CCCCC3)c2)c1	ADAM17 inh 9.3 | ADAM10 counter 40.1 | ADAM17 confirm 21.1
CCOc1ccc(/C=C/C(=O)c2cc(Br)ccc(=O)c2O)cc1	ADAM17 inh 11 | ADAM10 counter inactive | ADAM17 confirm 22
